Values after ≈ are worked out from the molar mass of the structure shown. Active and inactive are the calls of the source. The rule behind the calls is not given here.
Assays:
Micrococcus luteus [1] = assay: Antibacterial activity against Micrococcus luteus MTCC 2470 at 20 ug/ml after 24 hrs by disk diffusion method; format: functional; settings: MTCC 2470, 24 h, read-out: IZ
Staphylococcus [2] = assay: Antibacterial activity against Staphylococcus MLS-16 MTCC 2940 at 20 ug/ml after 24 hrs by disk diffusion method; format: functional; settings: MLS-16 MTCC 2940, 24 h, read-out: IZ
Bacillus subtilis [3] = assay: Antibacterial activity against Bacillus subtilis MTCC 121 at 20 ug/ml after 24 hrs by disk diffusion method; format: functional; settings: MTCC 121, 24 h, read-out: IZ
Bacillus subtilis [4] = assay: Antibacterial activity against Bacillus subtilis MTCC 121 after 24 hrs by agar dilution method; format: functional; settings: MTCC 121, 24 h
Staphylococcus aureus [5] = assay: Antibacterial activity against Staphylococcus aureus MTCC 96 at 20 ug/ml after 24 hrs by disk diffusion method; format: functional; settings: MTCC 96, 24 h, read-out: IZ
Pseudomonas aeruginosa [6] = assay: Antibacterial activity against Pseudomonas aeruginosa MTCC 2453 at 20 ug/ml after 24 hrs by disk diffusion method; format: functional; settings: MTCC 2453, 24 h, read-out: IZ
Staphylococcus aureus [7] = assay: Antibacterial activity against Staphylococcus aureus MTCC 96 after 24 hrs by agar dilution method; format: functional; settings: MTCC 96, 24 h
Micrococcus luteus [8] = assay: Antibacterial activity against Micrococcus luteus MTCC 2470 after 24 hrs by agar dilution method; format: functional; settings: MTCC 2470, 24 h
Staphylococcus [9] = assay: Antibacterial activity against Staphylococcus MLS-16 MTCC 2940 after 24 hrs by agar dilution method; format: functional; settings: MLS-16 MTCC 2940, 24 h
Pseudomonas aeruginosa [10] = assay: Antibacterial activity against Pseudomonas aeruginosa MTCC 2453 after 24 hrs by agar dilution method; format: functional; settings: MTCC 2453, 24 h
Candida albicans [11] = assay: Antifungal activity against Candida albicans MTCC 3017 after 48 hrs by agar dilution method; format: functional; settings: MTCC 3017, 48 h
Procedure, shortened: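 Same disk/dilution format as the antibacterial assay, on potato dextrose agar (39 g/L). Compounds were from DMSO stock, loaded at 1 to 80 per disk, in triplicate. Plates were incubated at 28 ± 2 °C for 48 h. MIC was the lowest amount that arrested growth. Equivalent DMSO served as solvent control.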

Escherichia coli = assay: Antibacterial activity against Escherichia coli MTCC 739 at 80 ug/ml after 24 hrs by agar dilution method; format: functional, organism-based
[12] = test system: Mycobacterium tuberculosis; assay: Antibacterial activity against Mycobacterium tuberculosis H37Rv at 32 ug/ml […] by agar dilution method; format: functional, organism-based
Micrococcus luteus [13] = assay: Antibacterial activity against Micrococcus luteus MTCC 2470 at 80 ug/ml after 24 hrs by agar dilution method; format: functional, organism-based
Raoultella planticola = assay: Antibacterial activity against Klebsiella planticola MTCC 530 at 80 ug/ml after 24 hrs by agar dilution method; format: functional, organism-based
Candida albicans [14] = assay: Antifungal activity against Candida albicans MTCC 3017 at 20 ug/ml after 24 hrs by disk diffusion method; format: functional; settings: MTCC 3017, 24 h, read-out: IZ
Pseudomonas aeruginosa [15] = assay: Antibacterial activity against Pseudomonas aeruginosa MTCC 2453 at 80 ug/ml after 24 hrs by agar dilution method; format: functional, organism-based

For `CC(=O)NC[C@H]1CN(c2ccc(N3CCOCC3)c(F)c2)C(=O)O1` [LINEZOLID], the zone of inhibition at 20 µg/mL (Micrococcus luteus [1]) was 20 mm, the zone of inhibition at 20 µg/mL (Staphylococcus [2]) was 18 mm and the zone of inhibition at 20 µg/mL (Bacillus subtilis [3]) was 10 mm. It also gave an MIC (Bacillus subtilis [4]) of 1.5 µg/mL (≈ 4.45 µM), a zone of inhibition at 20 µg/mL (Staphylococcus aureus [5]) of 28 mm and a zone of inhibition at 20 µg/mL (Pseudomonas aeruginosa [6]) of 12 mm. It also gave an MIC (Staphylococcus aureus [7]) of 1.5 µg/mL (≈ 4.45 µM), an MIC (Micrococcus luteus [8]) of 1 µg/mL (≈ 2.96 µM) and an MIC (Staphylococcus [9]) of 1.5 µg/mL (≈ 4.45 µM).
With `O=C1O[C@@H](CNS(=O)(=O)c2ccc(C(F)(F)F)cc2)CN1c1ccc(N2CCSCC2)c(F)c1` the MIC (Pseudomonas aeruginosa [10]) was 8 µg/mL (≈ 15.4 µM), the MIC (Candida albicans [11]) was 8 µg/mL (≈ 15.4 µM) and the Activity (Escherichia coli) was “inactive”. The MIC (Bacillus subtilis [4]) was 10 µg/mL (≈ 19.2 µM), the MIC (Staphylococcus aureus [7]) was 8 µg/mL (≈ 15.4 µM) and the Activity [12] was “inactive”. For the same compound, the MIC (Staphylococcus [9]) was 8 µg/mL (≈ 15.4 µM), the Activity (Micrococcus luteus [13]) was “inactive” and the Activity (Raoultella planticola) was “inactive”.
For `O=C1O[C@@H](CNS(=O)(=O)c2cccs2)CN1c1ccc(N2CCSCC2)c(F)c1`, the MIC (Pseudomonas aeruginosa [10]) was 4 µg/mL (≈ 8.74 µM), the MIC (Candida albicans [11]) was 4 µg/mL (≈ 8.74 µM) and the Activity (Escherichia coli) was “inactive”. For the same compound, the MIC (Bacillus subtilis [4]) was 2 µg/mL (≈ 4.37 µM), the MIC (Staphylococcus aureus [7]) was 4 µg/mL (≈ 8.74 µM) and the MIC (Micrococcus luteus [8]) was 6 µg/mL (≈ 13.1 µM). The Activity [12] was “inactive”, the MIC (Staphylococcus [9]) was 4 µg/mL (≈ 8.74 µM) and the Activity (Raoultella planticola) was “inactive”.
Compound `O=C1O[C@@H](CNS(=O)(=O)c2ccc(F)cc2)CN1c1ccc(N2CCSCC2)c(F)c1` has an MIC (Pseudomonas aeruginosa [10]) of 10 µg/mL (≈ 21.3 µM), a zone of inhibition at 20 µg/mL (Micrococcus luteus [1]) of 14 mm and a zone of inhibition at 20 µg/mL (Staphylococcus [2]) of 17 mm. The zone of inhibition at 20 µg/mL (Bacillus subtilis [3]) was 23 mm, the MIC (Candida albicans [11]) was 10 µg/mL (≈ 21.3 µM) and the Activity (Escherichia coli) was “inactive”. The MIC (Bacillus subtilis [4]) was 8 µg/mL (≈ 17 µM), the zone of inhibition at 20 µg/mL (Staphylococcus aureus [5]) was 18 mm and the zone of inhibition at 20 µg/mL (Pseudomonas aeruginosa [6]) was 17 mm. For the same compound, the MIC (Staphylococcus aureus [7]) was 10 µg/mL (≈ 21.3 µM), the MIC (Micrococcus luteus [8]) was 10 µg/mL (≈ 21.3 µM) and the Activity [12] was “inactive”. For the same compound, the MIC (Staphylococcus [9]) was 10 µg/mL (≈ 21.3 µM), the zone of inhibition at 20 µg/mL (Candida albicans [14]) was 16 mm and the Activity (Raoultella planticola) was “inactive”.
`O=C1O[C@@H](CNS(=O)(=O)c2ccc(F)c(Cl)c2)CN1c1ccc(N2CCOCC2)c(F)c1` was tested, and the MIC (Candida albicans [11]) was 6 µg/mL (≈ 12.3 µM), the Activity (Escherichia coli) was “inactive” and the MIC (Bacillus subtilis [4]) was 6 µg/mL (≈ 12.3 µM). For the same compound, the MIC (Staphylococcus aureus [7]) was 6 µg/mL (≈ 12.3 µM), the MIC (Micrococcus luteus [8]) was 6 µg/mL (≈ 12.3 µM) and the Activity [12] was “inactive”. For the same compound, the MIC (Staphylococcus [9]) was 6 µg/mL (≈ 12.3 µM), the Activity (Pseudomonas aeruginosa [15]) was “inactive” and the Activity (Raoultella planticola) was “inactive”.
In the case of `O=C1O[C@@H](CNS(=O)(=O)c2cc(Cl)cc(Cl)c2)CN1c1ccc(N2CCOCC2)c(F)c1`, the MIC (Pseudomonas aeruginosa [10]) is reported as 40 µg/mL (≈ 79.3 µM), the MIC (Candida albicans [11]) is reported as 8 µg/mL (≈ 15.9 µM) and the Activity (Escherichia coli) is reported as “inactive”. For the same compound, the MIC (Bacillus subtilis [4]) was 8 µg/mL (≈ 15.9 µM), the MIC (Staphylococcus aureus [7]) was 8 µg/mL (≈ 15.9 µM) and the Activity [12] was “inactive”. For the same compound, the MIC (Staphylococcus [9]) was 8 µg/mL (≈ 15.9 µM), the Activity (Micrococcus luteus [13]) was “inactive” and the Activity (Raoultella planticola) was “inactive”.
For `CC(=O)c1ccc(S(=O)(=O)NC[C@H]2CN(c3ccc(N4CCSCC4)c(F)c3)C(=O)O2)cc1`, the MIC (Candida albicans [11]) was 20 µg/mL (≈ 40.5 µM), the Activity (Escherichia coli) was “inactive” and the MIC (Bacillus subtilis [4]) was 10 µg/mL (≈ 20.3 µM). The MIC (Staphylococcus aureus [7]) was 8 µg/mL (≈ 16.2 µM), the Activity [12] was “inactive” and the MIC (Staphylococcus [9]) was 8 µg/mL (≈ 16.2 µM). For the same compound, the Activity (Micrococcus luteus [13]) was “inactive”, the Activity (Pseudomonas aeruginosa [15]) was “inactive” and the Activity (Raoultella planticola) was “inactive”.
For `O=C1O[C@@H](CNS(=O)(=O)c2ccc(F)c(F)c2F)CN1c1ccc(N2CCOCC2)c(F)c1`, the MIC (Pseudomonas aeruginosa [10]) was 8 µg/mL (≈ 16.3 µM), the MIC (Candida albicans [11]) was 6 µg/mL (≈ 12.3 µM) and the Activity (Escherichia coli) was “inactive”. For the same compound, the MIC (Bacillus subtilis [4]) was 6 µg/mL (≈ 12.3 µM), the MIC (Staphylococcus aureus [7]) was 6 µg/mL (≈ 12.3 µM) and the Activity [12] was “inactive”. The MIC (Staphylococcus [9]) was 6 µg/mL (≈ 12.3 µM), the Activity (Micrococcus luteus [13]) was “inactive” and the Activity (Raoultella planticola) was “inactive”.
With `O=C1O[C@@H](CNS(=O)(=O)c2ccc(F)c(Cl)c2)CN1c1ccc(N2CCSCC2)c(F)c1` the MIC (Candida albicans [11]) was 20 µg/mL (≈ 39.7 µM), the Activity (Escherichia coli) was “inactive” and the MIC (Bacillus subtilis [4]) was 10 µg/mL (≈ 19.8 µM). For the same compound, the MIC (Staphylococcus aureus [7]) was 8 µg/mL (≈ 15.9 µM), the Activity [12] was “inactive” and the MIC (Staphylococcus [9]) was 8 µg/mL (≈ 15.9 µM). The Activity (Micrococcus luteus [13]) was “inactive”, the Activity (Pseudomonas aeruginosa [15]) was “inactive” and the Activity (Raoultella planticola) was “inactive”.
With `O=C1O[C@@H](CNS(=O)(=O)c2cccc3cccnc23)CN1c1ccc(N2CCOCC2)c(F)c1` the MIC (Pseudomonas aeruginosa [10]) was 6 µg/mL (≈ 12.3 µM), the MIC (Candida albicans [11]) was 20 µg/mL (≈ 41.1 µM) and the Activity (Escherichia coli) was “inactive”. For the same compound, the MIC (Bacillus subtilis [4]) was 8 µg/mL (≈ 16.4 µM), the MIC (Staphylococcus aureus [7]) was 10 µg/mL (≈ 20.6 µM) and the MIC (Micrococcus luteus [8]) was 8 µg/mL (≈ 16.4 µM). For the same compound, the Activity [12] was “inactive”, the MIC (Staphylococcus [9]) was 10 µg/mL (≈ 20.6 µM) and the Activity (Raoultella planticola) was “inactive”.
In the case of `O=C1O[C@@H](CNS(=O)(=O)c2ccc(Oc3ccccc3)cc2)CN1c1ccc(N2CCOCC2)c(F)c1`, the MIC (Candida albicans [11]) is reported as 6 µg/mL (≈ 11.4 µM), the Activity (Escherichia coli) is reported as “inactive” and the MIC (Bacillus subtilis [4]) is reported as 8 µg/mL (≈ 15.2 µM). For the same compound, the MIC (Staphylococcus aureus [7]) was 4 µg/mL (≈ 7.58 µM), the MIC (Micrococcus luteus [8]) was 8 µg/mL (≈ 15.2 µM) and the Activity [12] was “inactive”. For the same compound, the MIC (Staphylococcus [9]) was 4 µg/mL (≈ 7.58 µM), the Activity (Pseudomonas aeruginosa [15]) was “inactive” and the Activity (Raoultella planticola) was “inactive”.
With `CC(C)(C)OC(=O)N1CCN(c2ccc(N3C[C@H](CNS(=O)(=O)c4ccc(C(F)(F)F)cc4)OC3=O)cc2F)CC1` the MIC (Pseudomonas aeruginosa [10]) was 10 µg/mL (≈ 16.6 µM), the MIC (Candida albicans [11]) was 20 µg/mL (≈ 33.2 µM) and the Activity (Escherichia coli) was “inactive”. For the same compound, the MIC (Bacillus subtilis [4]) was 8 µg/mL (≈ 13.3 µM), the MIC (Staphylococcus aureus [7]) was 10 µg/mL (≈ 16.6 µM) and the MIC (Micrococcus luteus [8]) was 20 µg/mL (≈ 33.2 µM). The Activity [12] was “inactive”, the MIC (Staphylococcus [9]) was 10 µg/mL (≈ 16.6 µM) and the Activity (Raoultella planticola) was “inactive”.
